Assay results from ChEMBL document CHEMBL4190321, “Novel 4/3-((4-oxo-5-(2-oxoindolin-3-ylidene)thiazolidin-2-ylidene)amino) benzenesulfonamides: Synthesis, carbonic anhydrase inhibitory activity, anticancer activity and molecular modelling studies” (Eur J Med Chem, 2017).
pIC50, pKi: −log10 of the molar value.

Each compound was assayed on MCF7 (assay: Induction of apoptosis in human MCF7 cells assessed as decrease in Bcl-2 expression at IC50 by ELISA relative to control).
Format: functional
Design: scale not given: the % may be the effect or the level left
Summary of the method: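 MCF-7 cells were treated alongside a 1% DMSO control. Bcl-2 protein was measured with a colorimetric ELISA kit and reported in ng/ml. Data are mean ± SD of three separate experiments, and significance versus control was set at P < 0.05.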

SMILES | Activity [%]
NS(=O)(=O)c1ccc(/N=C2\NC(=O)/C(=C3/C(=O)Nc4ccc(Cl)cc43)S2)cc1 | 45

The compounds below were run against Carbonic anhydrase 9 (Homo sapiens, UniProt Q16790) (assay: Inhibition of human transmembrane carbonic anhydrase 9 by stopped-flow CO2 hydrase assay).

SMILES | pKi
NS(=O)(=O)c1ccc(NC2=NC(=O)CS2)cc1 | 8.35
NS(=O)(=O)c1cccc(/N=C2\NC(=O)/C(=C3/C(=O)Nc4ccc([N+](=O)[O-])cc43)S2)c1 | 7.32
NS(=O)(=O)c1cccc(/N=C2\NC(=O)/C(=C3/C(=O)Nc4ccccc43)S2)c1 | 7.79
NS(=O)(=O)c1cccc(/N=C2\NC(=O)CS2)c1 | 7.75
NS(=O)(=O)c1cccc(/N=C2\NC(=O)/C(=C3/C(=O)N(Cc4ccccc4)c4ccccc43)S2)c1 | 6.77
NS(=O)(=O)c1ccc(/N=C2\NC(=O)/C(=C3/C(=O)N(Cc4ccccc4)c4ccc(Cl)cc43)S2)cc1 | 7.04
NS(=O)(=O)c1ccc(/N=C2\NC(=O)/C(=C3/C(=O)N(Cc4ccccc4)c4ccccc43)S2)cc1 | 6.93
CN1C(=O)/C(=C2\S/C(=N/c3ccc(S(N)(=O)=O)cc3)NC2=O)c2ccccc21 | 6.83
NS(=O)(=O)c1ccc(/N=C2\NC(=O)/C(=C3/C(=O)N(Cc4ccccc4)c4ccc(Br)cc43)S2)cc1 | 6.49

The next lines start with the values.

pKi | SMILES
7.21 | NS(=O)(=O)c1cccc(/N=C2\NC(=O)/C(=C3/C(=O)Nc4ccc(Cl)cc43)S2)c1
7.64 | COc1ccc2c(c1)/C(=C1/S/C(=N/c3ccc(S(N)(=O)=O)cc3)NC1=O)C(=O)N2
7.00 | Cc1cc(C)c2c(c1)/C(=C1/S/C(=N/c3ccc(S(N)(=O)=O)cc3)NC1=O)C(=O)N2
7.41 | CN1C(=O)/C(=C2\S/C(=N/c3ccc(S(N)(=O)=O)cc3)NC2=O)c2cc(Br)ccc21
7.20 | NS(=O)(=O)c1ccc(/N=C2\NC(=O)/C(=C3/C(=O)Nc4ccc(Cl)cc43)S2)cc1
7.14 | Cc1ccc2c(c1)/C(=C1/S/C(=N/c3ccc(S(N)(=O)=O)cc3)NC1=O)C(=O)N2
6.91 | CN1C(=O)/C(=C2\S/C(=N/c3ccc(S(N)(=O)=O)cc3)NC2=O)c2cc(Cl)ccc21
7.58 | NS(=O)(=O)c1ccc(/N=C2\NC(=O)/C(=C3/C(=O)Nc4ccc(F)cc43)S2)cc1
7.80 | NS(=O)(=O)c1cccc(/N=C2\NC(=O)/C(=C3/C(=O)Nc4ccc(Br)cc43)S2)c1
7.61 | COc1ccc2c(c1)/C(=C1/S/C(=N/c3cccc(S(N)(=O)=O)c3)NC1=O)C(=O)N2
7.18 | NS(=O)(=O)c1ccc(/N=C2\NC(=O)/C(=C3/C(=O)Nc4ccc(Br)cc43)S2)cc1
7.47 | NS(=O)(=O)c1ccc(/N=C2\NC(=O)/C(=C3/C(=O)Nc4ccc([N+](=O)[O-])cc43)S2)cc1
7.33 | NS(=O)(=O)c1ccc(/N=C2\NC(=O)/C(=C3/C(=O)Nc4ccccc43)S2)cc1

These compounds were tested against Carbonic anhydrase 2 (Homo sapiens, UniProt P00918) (assay: Inhibition of human cytosolic carbonic anhydrase 2 by stopped-flow CO2 hydrase assay).

pKi | SMILES
7.64 | NS(=O)(=O)c1ccc(/N=C2\NC(=O)/C(=C3/C(=O)Nc4ccccc43)S2)cc1

These compounds were tested on Caco-2 (assay: Antiproliferative activity against human Caco2 cells by MTT assay).

SMILES | pIC50
NS(=O)(=O)c1cccc(/N=C2\NC(=O)/C(=C3/C(=O)Nc4ccc([N+](=O)[O-])cc43)S2)c1 | 4.69
NS(=O)(=O)c1cccc(/N=C2\NC(=O)/C(=C3/C(=O)Nc4ccccc43)S2)c1 | 4.92
NS(=O)(=O)c1cccc(/N=C2\NC(=O)/C(=C3/C(=O)N(Cc4ccccc4)c4ccccc43)S2)c1 | 3.99
NS(=O)(=O)c1ccc(/N=C2\NC(=O)/C(=C3/C(=O)N(Cc4ccccc4)c4ccc(Cl)cc43)S2)cc1 | 4.86
NS(=O)(=O)c1ccc(/N=C2\NC(=O)/C(=C3/C(=O)N(Cc4ccccc4)c4ccccc43)S2)cc1 | < 3.70
CN1C(=O)/C(=C2\S/C(=N/c3ccc(S(N)(=O)=O)cc3)NC2=O)c2ccccc21 | 3.79
NS(=O)(=O)c1ccc(/N=C2\NC(=O)/C(=C3/C(=O)N(Cc4ccccc4)c4ccc(Br)cc43)S2)cc1 | 4.24
COc1cccc2c1C(=O)c1c(O)c3c(c(O)c1C2=O)C[C@@](O)(C(=O)CO)C[C@@H]3O[C@H]1C[C@H](N)[C@H](O)[C@H](C)O1 [DOXORUBICIN] | 5.42

The next lines start with the values.

pIC50 | SMILES
5.23 | NS(=O)(=O)c1cccc(/N=C2\NC(=O)/C(=C3/C(=O)Nc4ccc(Cl)cc43)S2)c1
4.01 | COc1ccc2c(c1)/C(=C1/S/C(=N/c3ccc(S(N)(=O)=O)cc3)NC1=O)C(=O)N2
3.84 | Cc1cc(C)c2c(c1)/C(=C1/S/C(=N/c3ccc(S(N)(=O)=O)cc3)NC1=O)C(=O)N2
4.88 | CN1C(=O)/C(=C2\S/C(=N/c3ccc(S(N)(=O)=O)cc3)NC2=O)c2cc(Br)ccc21
4.69 | NS(=O)(=O)c1ccc(/N=C2\NC(=O)/C(=C3/C(=O)Nc4ccc(Cl)cc43)S2)cc1
3.76 | Cc1ccc2c(c1)/C(=C1/S/C(=N/c3ccc(S(N)(=O)=O)cc3)NC1=O)C(=O)N2
4.37 | CN1C(=O)/C(=C2\S/C(=N/c3ccc(S(N)(=O)=O)cc3)NC2=O)c2cc(Cl)ccc21
4.22 | NS(=O)(=O)c1ccc(/N=C2\NC(=O)/C(=C3/C(=O)Nc4ccc(F)cc43)S2)cc1
4.97 | NS(=O)(=O)c1cccc(/N=C2\NC(=O)/C(=C3/C(=O)Nc4ccc(Br)cc43)S2)c1
5.08 | COc1ccc2c(c1)/C(=C1/S/C(=N/c3cccc(S(N)(=O)=O)c3)NC1=O)C(=O)N2
4.37 | NS(=O)(=O)c1ccc(/N=C2\NC(=O)/C(=C3/C(=O)Nc4ccc(Br)cc43)S2)cc1
4.86 | NS(=O)(=O)c1ccc(/N=C2\NC(=O)/C(=C3/C(=O)Nc4ccc([N+](=O)[O-])cc43)S2)cc1
< 3.70 | NS(=O)(=O)c1ccc(/N=C2\NC(=O)/C(=C3/C(=O)Nc4ccccc43)S2)cc1

What follows are compounds tested on MCF7 (assay: Antiproliferative activity against human MCF7 cells by MTT assay).

SMILES | pIC50
NS(=O)(=O)c1cccc(/N=C2\NC(=O)/C(=C3/C(=O)Nc4ccc([N+](=O)[O-])cc43)S2)c1 | < 3.70
NS(=O)(=O)c1cccc(/N=C2\NC(=O)/C(=C3/C(=O)Nc4ccccc43)S2)c1 | < 3.70
NS(=O)(=O)c1cccc(/N=C2\NC(=O)/C(=C3/C(=O)N(Cc4ccccc4)c4ccccc43)S2)c1 | < 3.70
NS(=O)(=O)c1ccc(/N=C2\NC(=O)/C(=C3/C(=O)N(Cc4ccccc4)c4ccc(Cl)cc43)S2)cc1 | 3.91
NS(=O)(=O)c1ccc(/N=C2\NC(=O)/C(=C3/C(=O)N(Cc4ccccc4)c4ccccc43)S2)cc1 | < 3.70
CN1C(=O)/C(=C2\S/C(=N/c3ccc(S(N)(=O)=O)cc3)NC2=O)c2ccccc21 | 4.28
NS(=O)(=O)c1ccc(/N=C2\NC(=O)/C(=C3/C(=O)N(Cc4ccccc4)c4ccc(Br)cc43)S2)cc1 | < 3.70

Further lines, results first:

pIC50 | SMILES
< 3.70 | NS(=O)(=O)c1cccc(/N=C2\NC(=O)/C(=C3/C(=O)Nc4ccc(Cl)cc43)S2)c1
3.90 | COc1ccc2c(c1)/C(=C1/S/C(=N/c3ccc(S(N)(=O)=O)cc3)NC1=O)C(=O)N2
< 3.70 | Cc1cc(C)c2c(c1)/C(=C1/S/C(=N/c3ccc(S(N)(=O)=O)cc3)NC1=O)C(=O)N2
3.71 | CN1C(=O)/C(=C2\S/C(=N/c3ccc(S(N)(=O)=O)cc3)NC2=O)c2cc(Br)ccc21
5.40 | NS(=O)(=O)c1ccc(/N=C2\NC(=O)/C(=C3/C(=O)Nc4ccc(Cl)cc43)S2)cc1
< 3.70 | Cc1ccc2c(c1)/C(=C1/S/C(=N/c3ccc(S(N)(=O)=O)cc3)NC1=O)C(=O)N2
< 3.70 | CN1C(=O)/C(=C2\S/C(=N/c3ccc(S(N)(=O)=O)cc3)NC2=O)c2cc(Cl)ccc21
4.69 | NS(=O)(=O)c1ccc(/N=C2\NC(=O)/C(=C3/C(=O)Nc4ccc(F)cc43)S2)cc1
< 3.70 | NS(=O)(=O)c1cccc(/N=C2\NC(=O)/C(=C3/C(=O)Nc4ccc(Br)cc43)S2)c1
< 3.70 | COc1ccc2c(c1)/C(=C1/S/C(=N/c3cccc(S(N)(=O)=O)c3)NC1=O)C(=O)N2
4.95 | NS(=O)(=O)c1ccc(/N=C2\NC(=O)/C(=C3/C(=O)Nc4ccc(Br)cc43)S2)cc1
< 3.70 | NS(=O)(=O)c1ccc(/N=C2\NC(=O)/C(=C3/C(=O)Nc4ccc([N+](=O)[O-])cc43)S2)cc1
< 3.70 | NS(=O)(=O)c1ccc(/N=C2\NC(=O)/C(=C3/C(=O)Nc4ccccc43)S2)cc1

What follows are compounds tested against Carbonic anhydrase 4 (Homo sapiens, UniProt P22748) (assay: Inhibition of human transmembrane carbonic anhydrase 4 by stopped-flow CO2 hydrase assay).
Sequence of Carbonic anhydrase 4 (P22748 whole entry): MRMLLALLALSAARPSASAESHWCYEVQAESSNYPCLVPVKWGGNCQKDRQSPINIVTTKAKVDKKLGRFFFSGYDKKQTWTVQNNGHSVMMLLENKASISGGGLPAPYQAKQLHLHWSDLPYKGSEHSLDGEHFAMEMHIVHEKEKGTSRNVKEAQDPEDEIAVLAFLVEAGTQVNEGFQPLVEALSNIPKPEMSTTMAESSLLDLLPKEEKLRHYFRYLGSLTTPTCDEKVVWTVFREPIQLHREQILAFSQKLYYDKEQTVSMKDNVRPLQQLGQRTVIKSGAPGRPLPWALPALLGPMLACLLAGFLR

pKi | SMILES
< 5.00 | COc1ccc2c(c1)/C(=C1/S/C(=N/c3ccc(S(N)(=O)=O)cc3)NC1=O)C(=O)N2
< 5.00 | NS(=O)(=O)c1ccc(/N=C2\NC(=O)/C(=C3/C(=O)Nc4ccccc43)S2)cc1

The compounds below were run against Carbonic anhydrase 1 (Homo sapiens, UniProt P00915) (assay: Inhibition of human cytosolic carbonic anhydrase 1 by stopped-flow CO2 hydrase assay).
Sequence of Carbonic anhydrase 1 (P00915 whole entry): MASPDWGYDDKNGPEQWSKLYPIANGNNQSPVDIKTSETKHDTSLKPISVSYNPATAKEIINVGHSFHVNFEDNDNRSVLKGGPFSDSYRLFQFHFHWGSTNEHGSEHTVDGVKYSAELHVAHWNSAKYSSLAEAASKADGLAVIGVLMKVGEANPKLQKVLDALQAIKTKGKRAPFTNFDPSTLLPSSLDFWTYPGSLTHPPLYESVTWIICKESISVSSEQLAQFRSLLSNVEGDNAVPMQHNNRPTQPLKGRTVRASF

pKi | SMILES
6.20 | NS(=O)(=O)c1ccc(/N=C2\NC(=O)/C(=C3/C(=O)Nc4ccccc43)S2)cc1
